PfGluPho inh = PfG6PD enzyme inhibitors, primary screen, biochemical, fluorescence intensity, uHTS; glucose-6-phosphate dehydrogenase-6-phosphogluconolactonase (Plasmodium falciparum 3D7); PfGluPho enzyme, NADPH resazurin-diaphorase fluorescence; inhibition, % at 20 µM; hit rate 0.78% among 350,000; AID 504690, 2011;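 active = inhibition reaching at least a set limit at 20 µM in the primary screen, cut at about 59% in these data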;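 also: 0% = DMSO wells with substrate and 100% = DMSO wells lacking glucose-6-phosphate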
MC4R antagonist = MC4R antagonists of cAMP signaling, primary screen, cell-based, TR-FRET, antagonist arm of biased-ligand search | inhibition, % at 6.5 µM | hit rate 0.48% among 360,000 | MC4R-expressing cells, MTII-stimulated cAMP, LANCE TR-FRET | Melanocortin receptor 4 (Homo sapiens), P32245;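 active = inhibition above its plate's cutoff, the mean of tested wells on that plate plus 3 SD, cut at about 29% in these data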;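 also: 0% = Melanotan II alone and 100% = Melanotan II plus saturating MCL0020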
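System: U2OS-MC4R stable cell line; Technique: Eu-cAMP/anti-cAMP TR-FRET, emission 671 nm; Repeats: single well per compound; Also added: Melanotan II; Dosing: one concentration, 6.5 µM nominal; Schedule: 30-min compound, 1-h challenge, 1-h detection, room temperature.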
Beta2AR agonist = beta2AR agonists driving receptor internalization, primary screen, cell-based, FAP fluorogen, flow cytometry | Am2.2-beta2AR cells | response, % (concentration not given with the values) | hit rate 0.43% among 340,000 | AID 504454, 2011;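 active = response above a set limit, near 3 SD of response in nonfluorescent compounds, cut at about 42% in these data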
ABHD5 PLIN5 PPI = ABHD5-PLIN5 interaction inhibitors, primary screen, cell lysate, split luciferase complementation, luminescence | Split G. princeps luciferase complementation, 4 h | inhibition, % at 4 µM | hit rate 0.78% among 360,000 | AID 602281, 2012;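 active = inhibition above the mean inhibition across every tested compound plus 3 SD, cut at about 22% in these data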;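 also: 0% = DMSO only wells and the 100% control is not disclosed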
Target sequence (Q00G26 whole entry, looked up): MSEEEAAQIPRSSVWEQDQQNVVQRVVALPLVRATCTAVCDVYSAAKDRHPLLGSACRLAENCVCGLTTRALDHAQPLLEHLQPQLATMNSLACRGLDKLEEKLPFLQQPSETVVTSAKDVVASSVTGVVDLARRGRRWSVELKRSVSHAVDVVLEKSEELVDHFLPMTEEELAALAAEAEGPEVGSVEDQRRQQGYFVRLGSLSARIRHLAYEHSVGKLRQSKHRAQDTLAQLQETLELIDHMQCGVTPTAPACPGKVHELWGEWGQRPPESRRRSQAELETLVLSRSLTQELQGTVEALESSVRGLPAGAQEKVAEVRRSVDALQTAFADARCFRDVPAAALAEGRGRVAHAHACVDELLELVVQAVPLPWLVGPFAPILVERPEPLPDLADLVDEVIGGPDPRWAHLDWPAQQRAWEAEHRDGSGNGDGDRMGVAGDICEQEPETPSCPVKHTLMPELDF
Target sequence (Q8WTS1 whole entry, looked up): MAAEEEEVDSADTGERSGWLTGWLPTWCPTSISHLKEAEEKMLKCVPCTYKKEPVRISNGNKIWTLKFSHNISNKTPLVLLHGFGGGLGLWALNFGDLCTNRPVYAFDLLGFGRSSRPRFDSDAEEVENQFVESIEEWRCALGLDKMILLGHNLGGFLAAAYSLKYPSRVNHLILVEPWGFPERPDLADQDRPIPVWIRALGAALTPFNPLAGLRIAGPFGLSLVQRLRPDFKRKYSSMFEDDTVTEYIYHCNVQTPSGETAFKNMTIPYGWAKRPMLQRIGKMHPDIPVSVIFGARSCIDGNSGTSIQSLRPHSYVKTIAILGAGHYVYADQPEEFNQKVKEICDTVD
MC4R barr agon = MC4R agonists recruiting beta-arrestin, primary screen, cell-based, luminescence, agonist arm of biased-ligand search; activation, % at 8.9 µM; AID 540308, 2011; U2OS MC4R beta-arrestin complementation; percent of melanotan II response, DMSO zero; Melanocortin receptor 4 (Homo sapiens), P32245; hit rate 0.98% among 360,000;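 active = activation above a per-plate cutoff, the mean activation of sample wells on that plate plus 3 SD, cut at about 8% in these data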
B2AR ag CP1 = beta2AR agonists via receptor internalization, confirmation, cell-based, FAP fluorogen, flow cytometry, single point, cherry pick 1 | shares compounds with Beta2AR agonist | Am2.2-beta2AR cells, FAP surface receptor; hits give low values | percent response (surface receptor), % at 10 µM | hit rate 25% among 1,100;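 active = surface receptor percent response at or below 58%, roughly 3 SD from nonfluorescent compounds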
B2AR FAP counter = flagged in Am2.2 fluorescence counterscreen for beta-2AR agonists; 1,100 tested, under 10 active; AID 588765; Am2.2 cells, FAP fluorogen flow cytometry; hits give low values; calls only at 10 µM; shares compounds with Beta2AR agonist;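 active = percent response below a set limit in fluorescence channel 1 and below 50% in channel 8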
* hit, by the source's call; i = inactive; / = no result shown. Sampled rows, rich in hits. Any-hit rate of the full collection: about 3%.

SMILES	PfGluPho inh	MC4R antagonist	Beta2AR agonist	ABHD5 PLIN5 PPI	MC4R barr agon	B2AR ag CP1	B2AR FAP counter
NNC(=O)C1CC(O)CN1S(=O)(=O)c1ccc2ccccc2c1 (centres undefined)	3.7	9.6	-2.7	2.6	-1.4	/	/
O=C(Cn1ncc2c1-c1ccccc1OC2)N1CCc2ccccc21	14.7	3.4	5.9	-4.2	-0.2	/	/
CC1CCN(C(C(=O)Nc2ccc3c(c2)OCO3)c2ccccc2)CC1 (centres undefined)	-7.1	-4.1	-0.6	5.0	3.3	97.5	i
CC(=O)c1ccc(S(=O)(=O)N2CCC3(CC2)CC(=O)c2ccccc2O3)cc1	-10.0	-3.8	2.4	-7.2	-3.0	/	/
O=C(COC(=O)c1cnccn1)NC1CCCc2ccccc21 (centres undefined)	-2.9	1.1	-1.7	2.8	-2.5	/	/
Cc1cccc(Nc2nnc(-c3ccc(C(=O)N4C[C@H]5C[C@H](C4)c4cccc(=O)n4C5)cc3)c3ccccc23)c1	-10.5	6.8	84.7*	14.3	-1.4	15.8*	i
O=c1ccc(-c2ccc(S(=O)(=O)Nc3cccc(Br)c3)o2)n[nH]1	-30.0	-0.6	0.6	-3.2	-3.4	/	/
COc1ccc2c(c1)CCCC21NC(=O)N(CC(=O)NCc2cccs2)C1=O (centres undefined)	-4.4	-1.4	-8.3	4.8	-1.4	/	/
Cc1noc(NS(=O)(=O)c2ccc(NC(=O)C34CC5CC(C3)CC(n3cnc(Cl)n3)(C5)C4)cc2)c1C	-7.5	0.4	74.0*	-1.9	-1.6	84.0	i
O=C(Nc1ccc(Cl)cc1Cl)c1ccc(-c2ccccc2)cc1	-5.7	7.0	-8.0	10.0	2.5	/	/
Cn1cc(C(C[N+](=O)[O-])c2ccccc2)c2ccccc21 (centres undefined)	-1.0	11.0	3.5	2.6	2.6	/	/
Cc1ccccc1NC(=O)COc1ccc(S(=O)(=O)N2CCCC2)cc1C	-9.5	2.5	-1.2	0.9	-3.3	90.5	i
CCOC(=O)C1CCN(C(=O)COC(=O)c2ccccc2C(=O)c2ccc(Cl)cc2)CC1	21.5	2.4	4.7	-3.7	0.6	95.4	i
CCC(=O)NC(NC(=S)Nc1c(C)n(C)n(-c2ccccc2)c1=O)C(Cl)(Cl)Cl (centres undefined)	22.7	2.6	-7.1	-6.1	2.1	/	/
CC(=O)c1ccc(OCc2cc(C(=O)N(C)CCOc3ccc(C)cc3)no2)cc1	4.3	-5.4	86.5*	-0.1	-2.2	20.0*	i
NC(=O)C1CCN(C(=O)c2ccc(-c3ccccc3Cl)o2)CC1	6.2	1.3	2.8	7.4	-2.0	/	/
O=C(/C=C/c1ccc(Cl)c([N+](=O)[O-])c1)Nc1ccc(NC(=O)c2ccco2)cc1	-15.7	10.3	-6.3	1.6	0.3	/	/
Cc1ccc(N(C)S(=O)(=O)c2cc(-c3cnc(C4CC4)o3)ccc2C)cc1	0.0	3.1	103.5*	-4.0	0.6	1.5*	i
O=C(CC1Oc2ccccc2NC1=O)NCCc1ccccc1 (centres undefined)	-0.4	1.1	44.0*	0.8	-0.9	98.2	i
COc1ccc(NC(=O)COc2ccc(S(=O)(=O)N3CCOCC3)cc2C)cc1OC	-0.9	1.8	5.5	9.6	-0.9	110.8	i
O=C(NCC(c1cccs1)N1CCOCC1)c1ccccc1NS(=O)(=O)c1cccc([N+](=O)[O-])c1 (centres undefined)	-8.3	15.4	1.3	-4.4	0.4	/	/
Cc1c(Br)c([N+](=O)[O-])nn1CCCC(=O)Nc1sc2c(c1C#N)CCC2	56.3	9.4	59.4*	-15.6	-0.3	128.2	i
CN(C(=O)CSc1nc(-c2ccc(C(C)(C)C)cc2)c(C#N)c(=O)[nH]1)C1CCCCC1	-39.7	10.3	14.8	-0.2	-3.8	104.9	i
COC(=O)/C=C1\OC(C2CC2)c2ccccc21 (centres undefined)	/	/	/	2.6	/	/	/
Clc1ccc(COn2c(-c3ccc(Cl)cc3)nc3ccccc32)cc1	30.8	7.4	8.0	-3.5	-0.2	/	/
SMILES	PfGluPho inh	MC4R antagonist	Beta2AR agonist	ABHD5 PLIN5 PPI	MC4R barr agon	B2AR ag CP1	B2AR FAP counter
COc1ccc2cc(-c3[nH]ncc3CN3CCCN(c4ccccc4)CC3)ccc2c1	8.5	22.0	10.5	14.7	5.4	/	/
COc1cc(-c2nc(CN(C)Cc3nnc(C)o3)c(C)o2)ccc1F	-8.0	2.2	-0.3	-2.5	-0.7	/	/
COc1cccc(C(=O)c2c[nH]c(C(=O)NCc3cccs3)c2)c1	-10.1	2.2	3.6	-8.8	-0.3	/	/
COc1ccc(/C=N/n2cnc3c([nH]c4ccc(F)cc43)c2=O)cc1CSc1ccccn1	-1.8	27.5	57.7*	2.5	0.9	79.3	i
COc1ccc2nc(NC(=O)CSc3nnc(N)s3)sc2c1	-3.4	1.9	74.8*	-5.5	-0.9	77.8	i
C=CC1=CCN(S(=O)(=O)C(C)(C)C)[C@H]1CCO	7.2	8.1	/	-0.4	-0.5	/	/
CC(=O)Nc1cccc(-c2csc(C(O)c3ccc(F)c(F)c3)n2)c1 (centres undefined)	/	4.4	/	1.6	-1.3	/	/
Cc1cc(S(=O)(=O)N2CCOCC2)ccc1OCC(=O)Nc1cccc(F)c1	0.6	1.1	6.6	-0.4	-1.0	125.8	i
COCCn1c(=S)[nH]c2ccc(N(C)C)cc2c1=O	35.9	-0.4	45.1*	-4.8	-0.2	121.7	i
NC(=O)CC(NC(=O)Cc1cccc2ccccc12)c1ccc(NCCCN2CCCC2=O)c([N+](=O)[O-])c1 (centres undefined)	-9.1	-3.1	103.0*	7.5	-0.3	16.7*	i
CC1=NN(C(N)=S)C(=O)C1N=Nc1ccc(F)cc1 (centres undefined)	10.3	2.9	-1.6	7.3	-2.4	48.8*	i
CCOc1ccc(C(=O)C(CCC(CN(C)C)C(=O)c2ccc(OCC)cc2)CN(C)C)cc1 (centres undefined)	12.8	2.9	110.0*	48.8*	9.5*	82.3	i
Cc1cc(Br)ccc1OCc1nnc(-c2ccccc2)o1	-7.9	-3.2	-4.2	-3.6	1.2	118.0	i
O=C(Nc1cccc(S(=O)(=O)N2CCOCC2)c1)C1CCN(S(=O)(=O)c2ccccc2)CC1	5.2	-0.4	10.8	1.2	4.2	/	/
O=C1CN(C(=O)COC(=O)c2cc(S(=O)(=O)N3CCOCC3)ccc2Cl)c2ccccc2N1	-4.9	0.0	42.3*	-1.3	1.0	86.9	i
CC(NC(=O)C1CCCN1S(=O)(=O)c1cccc2cccnc12)c1ccccc1 (centres undefined)	-6.2	2.7	56.1*	8.1	-2.1	105.7	i
Brc1ccc(-c2nnc(Cc3ccccc3)o2)cc1	5.6	5.7	-14.0	-7.3	4.1	133.2	i
O=[N+]([O-])c1ccc(Nc2ccccn2)c([N+](=O)[O-])c1	-6.5	-2.0	19.8	6.6	-1.7	/	/

Screening data: PubChem, several laboratories
